Assay results gathered from unrelated publications.
Lines come from different studies, so protocols differ.
PPO3: PPO3 (Agaricus bisporus, UniProt C7FF04)
HTR2A: 5-hydroxytryptamine receptor 2A (HTR2A, Homo sapiens, UniProt P28223)
OPRK1: Kappa-type opioid receptor (OPRK1, Homo sapiens, UniProt P41145)

Structure (SMILES)	target	read-out	action	technique	tested at	inhibition [%]
COc1cc(/C=C/C(=O)O)ccc1OCc1cn(CC(=O)Nc2ccccc2[N+](=O)[O-])nn1	PPO3	enzyme activity	inhibitor		40 µM	11.5
CCOC(=O)Cc1c2c3c(cc(OC)c(OC)c3c3cc(OC)c(OC)cc13)CCN2C	HTR2A	ligand displacement		radioligand	10 µM	17
CN1CCC[C@H]1c1cccnc1	OPRK1	ligand displacement			50 µM	-10.9
COc1cc(/C=C/C(=O)O)ccc1OCc1cn(CC(=O)Nc2ccc([N+](=O)[O-])cc2)nn1	PPO3	enzyme activity	inhibitor		40 µM	14
CC[C@H](C)[C@@H](C(=O)N1CCC[C@H]1c1nccs1)N(C)C(=O)[C@H](CC(C)C)N(C)C(=O)[C@H](Cc1ccc(OC)cc1)N(C)C(=O)/C=C(\C)OC	Cannabinoid receptor 1 (CNR1, Homo sapiens, UniProt P21554)	β-arrestin recruitment	antagonist		20 µM	53
COc1cc(/C=C/C(=O)O)ccc1OCc1cn(CC(=O)Nc2ccccc2Cl)nn1	PPO3	enzyme activity	inhibitor		40 µM	16.2
COc1cc2c3c(c1OC)-c1c(OC)ccc(Cl)c1CC3N(C)CC2 (racemic)	HTR2A	ligand displacement		radioligand	10 µM	70
CC(C)CC(=O)OC[C@H]1O[C@@](C#N)(c2ccc3c(N)ncnn23)[C@H](O)[C@@H]1O	HTR2A	cell-free assay			20 µM	5
COc1cc2cc3c4c(cc(OC)c(OC)c4c2cc1OC)CCN3C	HTR2A	ligand displacement		radioligand	10 µM	10
c1cncc([C@@H]2CCCN2)c1	OPRK1	ligand displacement			50 µM	-6.74
COc1cc2c(cc1OC)-c1c(OC)c(OC)cc3c1[C@H](C2)N(C)CC3	HTR2A	ligand displacement		radioligand	10 µM	65
COc1cc(/C=C/C(=O)O)ccc1OCc1cn(CC(=O)NCCc2ccccc2)nn1	PPO3	enzyme activity	inhibitor		40 µM	10.4
